Data as given in the array DNA melting data of Ke et al. (doi:10.1101/2024.01.08.574731).

Tests used:
[1] = folding enthalpy; higher = less favourable; fluorescence melt of hairpins on a sequencing array, two-state fit; conditions: sodium 0.088 M
In short: (§1)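 Cy3 fluorescence of library hairpins on a sequenced MiSeq flow cell, with annealed Cy3 and quencher oligos, was imaged in 50 mM Na-HEPES pH 8.0, 25 mM NaCl in 2.5 °C steps up to 60 °C. Signals were normalised to pre-quench Cy3 and to control variants. Melting temperature and folding enthalpy came from bootstrapped two-state fits, inverse-variance combined over four replicates. Fitted temperatures were raised by 9.35 °C to match UV melts.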

[2] = melting temperature; fluorescence melt of hairpins on a sequencing array, two-state fit, raised by 9.35 °C to match UV melts; conditions: sodium 0.088 M
In short: as §1

Row | Sequence | folding enthalpy [1] [kcal/mol] | Tm [2] [°C]
1 | GCCGTGCGAAAGCAAAGC ((..(((....)))..)) | -9.19 | 40.4
2 | GATCCATTGATGGATC ((((((....)))))) | -40.5 | 53.5
3 | GAACCAGGAAACTGATTC (((.(((....))).))) | -20.5 | 32.3
4 | GGCTTAGGAAACTAGGCC (((.(((....))).))) | -31.3 | 48.7
5 | GCGCAGGGAAACCCGCGC ((((.((....)).)))) | -34 | 66.8
6 | GCTGAGCGAAAGCCCTGC ((.(.((....)).).)) | -17.7 | 42.5
7 | GTGAAGCGAAAGCTCCAC (((.(((....))).))) | -24 | 50
8 | GTTCCGGGAAACCAGAAC ((((.((....)).)))) | -31.7 | 38.7
9 | GCCTGGCGAAAGCCACGC ((.((((....)))).)) | -16.9 | 49
10 | GATCCCTGCTGGGATC ((((((....)))))) | -39.5 | 60.2
11 | GCGGTAGGAAACTACCAC (.(((((....))))).) | -15.6 | 44.1
12 | TGAGTGAAAACTCA (((((....))))) | -18.3 | 42.4
13 | GATCTTACATAAGATC ((((((....)))))) | -35.9 | 43.1
14 | GGGCTCCGAAAGGATCCC (((.(((....))).))) | -44.4 | 53.5
15 | GATCTACTTATAGATC ((((((....)))))) | -29.4 | 43
16 | GACCCCGAAAGGGTAGTC ((((((....)))..))) | -15 | 44.4
17 | GGTGACGAAAGTCTTACC ((((((....)))..))) | -15 | 35.8
18 | GCTAGGCGAAAGCTTTGC ((.(.((....)).).)) | -17.6 | 42.3
19 | GGAGGAGGAAACTCCTCC (((((((....))))))) | -40.3 | 65.9
20 | GCCGAGCGAAAGCCCAGC ((.(.((....)).).)) | -12.4 | 35.8
21 | GATCACTGAGGTGATC ((((((....)))))) | -40.5 | 59.4
22 | GGAACACGAAAGTGATCC (((.(((....))).))) | -28.5 | 52.7
23 | GGGGTGGCGAAAGCCCCC (((..(((....)))))) | -14.2 | 62.9

Row | Sequence | folding enthalpy [1] [kcal/mol] | Tm [2] [°C]
24 | GATCACGGGTGTGATC ((((((....)))))) | -36.9 | 58.8
25 | GGTCGAGAAATCGACC ((((((....)))))) | -40 | 66.2
26 | GATCACTTTTGTGATC ((((((....)))))) | -43.1 | 59
27 | GCGCCTCGAAAGAGACGC (((.(((....))).))) | -25.5 | 59.4
28 | GCGATTGATCGC ((((....)))) | -31.5 | 53.1
29 | GATCTGAAGCAGATC ((((((...)))))) | -27.9 | 45.7
30 | GTAAGGCCGAAAGGCTAC (((..(((....)))))) | -9.55 | 33.8
31 | GCTCCGCGAAAGCGACGC ((..(((....)))..)) | -18.4 | 42.6
32 | CGAGCGGAAACGCGGTCG ((((((....)))..))) | -14.9 | 52.8
33 | GGGTAGGGAAACCTGCTC (.(.(((....))).).) | -14.8 | 36.5
34 | GATCGATGTTTCGATC ((((((....)))))) | -43 | 53.5
35 | GTCAGCGAAAGCTAGAC ((((((....))).))) | -22.8 | 50.7
36 | GCGCTGCGAAAGCTACGC (((..((....))..))) | -23 | 55.8
37 | GGGAACGGAAACGTCCCC (((.(((....))).))) | -30.7 | 50.2
38 | GATCCTGGAAACAGGACC (.(((((....))))).) | -14.4 | 40.1
39 | GTGGGAGGAAACTCCCGC (.(((((....))))).) | -33.4 | 56.7
40 | GTCCTTGGAAACAAGGAC (((((((....))))))) | -38.8 | 59.8
41 | GAAAGTGGAAACACTCTC ((.((((....)))).)) | -19.4 | 26.6
42 | GACAGCGAAAGCTCCGTC ((((((....)))..))) | -9.29 | 34.4
43 | GTACAAGGAAACTCGTAC ((((.((....)).)))) | -22 | 29.1
44 | GTCCTTGGAAACGAGGAC (((((.(....).))))) | -40.8 | 50.7
45 | GTTCGCGAAAGCGCAAC ((((((....))).))) | -13.9 | 45.6
46 | GCCAAGCGAAAGCGTTGC ((.(.((....)).).)) | -11.6 | 40.1

Row | Sequence | folding enthalpy [1] [kcal/mol] | Tm [2] [°C]
47 | GGGCCTTCGAAAGAACCC (((..(((....)))))) | -7.96 | 30.4
48 | GGACCCGGAAACGAGCCC ((.(.((....)).).)) | -16 | 30.2
49 | GGTAGGGGAAACCTTGCC ((.(.((....)).).)) | -20.2 | 34.7
50 | AGAGTGAAAACTCT (((((....))))) | -16.6 | 40.8
51 | GGATTCGAAAGAAGTCC ((((((....))).))) | -17.2 | 36.7
52 | GAACGAGAAATCGTTC ((((((....)))))) | -31.3 | 54.5
53 | GATATCCGAAAGGAATC (((.(((....)))))) | -12.9 | 30.2
54 | GGATGTGGAAACACGTCC (((.(((....))).))) | -55.2 | 53
55 | GATCACTTTGTGATC ((((((...)))))) | -34.2 | 63.1
56 | GTGGCCGAAAGGCGCCAC ((((((....)))..))) | -13.7 | 49
57 | GTAACCGAAAGGTTAC ((((((....)))))) | -29 | 67.1
58 | GCTCGGCGAAAGCCGCGC ((.((((....)))).)) | -18.5 | 65.1
59 | GATCTCAGTGAGATC ((((((...)))))) | -31.9 | 53.1
60 | GTTCCTGGAAACAGGGAC ((.((((....)))).)) | -35.1 | 50.8
61 | GTATGCCGAAAGGCTTAC (((.(((....))).))) | -19 | 50.6
62 | GGTCTCGGAAACGAGGCC ((.((((....)))).)) | -39.3 | 62.2
63 | CAATTGAAAAATTG (((((....))))) | -13.6 | 35.6
64 | GATCCTGGTGAGGATC ((((((....)))))) | -42.1 | 52.5
65 | GTTACGACGAAAGTCAAC (((..(((....)))))) | -12.3 | 25.5
66 | GCGCTCGAAAGAGCCGC ((((((....))).))) | -18.7 | 62.4
67 | GATCTGGACCAGATC ((((((...)))))) | -39.7 | 49.9
68 | GTTTTACGAAAGTAGAAC (((.(((....))).))) | -29.2 | 41.2
69 | GATCCCAATAGGGATC ((((((....)))))) | -36.5 | 64.8

Row | Sequence | folding enthalpy [1] [kcal/mol] | Tm [2] [°C]
70 | GATCTTAGTTAAGATC ((((((....)))))) | -34.9 | 44.1
71 | GGCACCGAAAGGTGTGCC ((((((....)))..))) | -16.3 | 55.4
72 | CGTCGCCGGAAACGGACG (((..(((....)))))) | -17.8 | 47.1
73 | GCAACCGAAAGGTCGTGC ((((((....)))..))) | -17.6 | 38.1
74 | GCCCAGCGAAAGCCGTGC ((.(.((....)).).)) | -7.02 | 27.1
75 | GATCCCTGACGGGATC ((((((....)))))) | -38.6 | 58.1
76 | GGGGTCGAAAGACTGCCC ((((((....)))..))) | -16.2 | 41.5
77 | GCTGGCCCGAAAGGGAGC (((..(((....)))))) | -12.7 | 44
78 | GTCGCCGGAAACGGCAAC ((.((((....)))).)) | -11.2 | 47.1
79 | CGGTCGGAAACGATGCCG ((((((....)))..))) | -22.1 | 38.6
80 | GTGGCGGGAAACCGCTGC (..((((....))))..) | -15.4 | 47.9
81 | GTCCTTGGAAACAGGGAC ((((.((....)).)))) | -33 | 46.4
82 | GATAGCGAAAGCTCAATC ((((((....)))..))) | -10.4 | 21.7
83 | GATCCGCATTCGGATC ((((((....)))))) | -36.1 | 59.8
84 | GTCGGCGGAAACGCTGAC (((.(((....))).))) | -39.3 | 63.1
85 | GCGATGCGAAAGCAATGC ((..(((....)))..)) | -18.2 | 53.1
86 | GATTTGGAAACAAATC ((((((....)))))) | -40.2 | 48.5
87 | GATCTCGGGTGAGATC ((((((....)))))) | -30 | 52.2
88 | GTGGTCGAAAGACTTCAC ((((((....)))..))) | -15.2 | 31.9
89 | GGTGGTGGAAACGCCATC (.(((.(....).))).) | -22.8 | 46.6
90 | GCGTTGCGAAAGCAAGGC ((.((((....)))).)) | -30.3 | 68.5
91 | GATCCTGATCAGGATC ((((((....)))))) | -39.8 | 56.1
92 | GCATCCGGAAACGGACGC ((.((((....)))).)) | -31.2 | 51.3
